Bioassay records as filed in PubChem.
CYP2C9 inh: human CYP2C9 inhibition | CYP2C9 Supersomes, luciferin-H conversion, luminescence | 96,000 tested, 20% active | AID 777 | P11712 | inhibition, % at 5 µM;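 active = blocking of liver enzyme CYP2C9 beyond about 50% at 5 µM, limit read from the data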
HIV Rev-RRE inh: disrupts HIV-1 Rev binding to RRE RNA | P05866 | Rev peptide-RRE RNA binding, FRET | inhibition, % at 8 µM | 97,000 tested, 0.79% active;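 active = inhibition above the screen-wide mean plus 3 SD, cut at about 35% in these data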;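 also: 0% = median DMSO wells and 100% = median Neomycin B control wells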
Target sequence (P05866 whole entry, looked up): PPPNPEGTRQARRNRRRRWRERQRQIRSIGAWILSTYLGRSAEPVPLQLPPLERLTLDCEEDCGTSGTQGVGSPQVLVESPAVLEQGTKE
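assay system = Cy5-tagged RRE RNA duplex with fluorescein-tagged Rev peptide | incubation = 5 + 15 min at 25 °C | also added = labelled Rev peptide | measure = % inhibition of FRET ratio versus controls | benchmarks = DMSO wells as 0% and neomycin B wells as 100% inhibition | measured by = FRET fluorescence readout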
Cav32 inh: blocks human Cav3.2 T-type calcium channel; Cav3.2-expressing cells, Fluo-4 calcium fluorescence FDSS; active compounds read low; B-score at 10 µM; 100,000 tested, 4% active;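 active = single-dose well whose peak fluorescence ratio is a statistical outlier from its plate by either plate-standardised score or position-corrected B-score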
CYP2C9 act: activators of human CYP2C9 | P11712 | recombinant CYP2C9, luciferin-H conversion, luminescence; active compounds read high; factor 1 = untreated enzyme, 0 = blocked | activation factor at 5 µM | 96,000 tested, 1.4% active | AID 1024;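 active = activation factor of 2 or more for CYP2C9 at a 5 µM dose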;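 also: 0 = sulfaphenazole-blocked wells and 1 = vehicle-only wells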
CYP2C19 inh: human CYP2C19 inhibition | P33261 | CYP2C19 Supersomes, luciferin-H EGE luminescence, 30 min | inhibition, % at 5 µM | 96,000 tested, 21% active | AID 778;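 active = CYP2C19 inhibition above a set limit at 5 µM in the primary screen, cut at about 50% in these data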;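 also: plate controls were negative control wells for no effect and 2.5 mM tranylcypromine positive control for full effect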
Target sequence (P33261 whole entry, looked up): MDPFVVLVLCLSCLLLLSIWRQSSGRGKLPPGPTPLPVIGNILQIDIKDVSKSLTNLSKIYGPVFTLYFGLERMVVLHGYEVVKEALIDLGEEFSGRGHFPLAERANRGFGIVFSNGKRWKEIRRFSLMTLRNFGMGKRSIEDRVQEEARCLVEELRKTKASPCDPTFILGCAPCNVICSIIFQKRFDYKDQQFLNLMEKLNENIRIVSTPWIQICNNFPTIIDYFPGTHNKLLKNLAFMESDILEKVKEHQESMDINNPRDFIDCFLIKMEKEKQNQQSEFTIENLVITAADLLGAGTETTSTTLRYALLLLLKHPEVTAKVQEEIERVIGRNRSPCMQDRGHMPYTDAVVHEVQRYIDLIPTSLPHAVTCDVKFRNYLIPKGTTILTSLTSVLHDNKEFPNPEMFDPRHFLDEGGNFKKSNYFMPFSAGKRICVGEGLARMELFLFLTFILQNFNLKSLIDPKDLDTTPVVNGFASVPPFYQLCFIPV
CYP2C19 activ: activators of human cytochrome P450 2C19; P33261; recombinant CYP2C19, luciferin-H EGE luminescence; active compounds read high; 0 = fully inhibited enzyme, 1 = untreated enzyme; activation factor at 5 µM; 96,000 tested, under 10 active; AID 1025;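 active = activation factor of at least 2 at 5 µM in the primary screen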;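 also: 0 = wells with 2.5 mM tranylcypromine and 1 = vehicle-only wells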
* marks the source's active call; other numbers are inactive results; x = no result given; [ ] = remark or other dose. Compounds with a hit are over-represented: about 27% of the library has one in this group of screens.

SMILES | CYP2C9 inh | HIV Rev-RRE inh | Cav32 inh | CYP2C9 act | CYP2C19 inh | CYP2C19 activ
CCCCCCNC(=O)Cc1c(O)c2ccccc2[nH]c1=O | -10 | 3 | -0.45 | 1.1 | -11 | 1.1
Cc1nc(N2CCC3(CC2)OCCO3)c2nnn(Cc3ccccc3F)c2n1 | 75* | 1 | -0.29 | 0.2 | 69* | 0.3
COc1ccc(N2CCN(S(=O)(=O)Cc3ccccc3)CC2)cc1 | -17 | 6 | -0.0043 | 1.2 | -30 | 1.3
O=C1Nc2ccccc2S/C1=C/Nc1cccc(Cl)c1 | 5 | 0 | -2 | 1 | -1 | 1
Cc1ccc(OCC(=O)N2CCCCCC2)c(C)c1 | -20 | -5 | -0.5 | 1.2 | 80* | 0.2
Cc1cc(C)n(C(C)n2nc(C)cc2C)n1 | -8 | 8 | -0.039 | 1.1 | 17 | 0.8
Cc1cccc(NC(=O)CSc2nc3ccccc3c3nc(CCc4c(C)n[nH]c4C)nn23)c1 | 88* | -1 | -2 | 0.1 | 66* | 0.3
CCN1C(=O)C2(C(C#N)=C(N)Oc3n[nH]c(COC)c32)c2ccccc21 (configuration not stated) | -8 | 4 | 0.7 | 1.1 | -4 | 1
CCC1(C)Cc2ccccc2-c2nc3n(c(=O)c21)CC(C(=O)O)S3 (configuration not stated) | 69* | 6 | 1.3 | 0.3 | -1 | 1
Cn1cnnc1SCC(=O)Nc1cccc(C(=O)O)c1 | -5 | 1 | 0.12 | 1.1 | -3 | 1
CCOC(=O)C1CCN(c2c(C(=O)c3ccccc3)cnc3ccc(Cl)cc23)CC1 | x | x | -2.1 | x | x | x
CCOC(=O)c1cnn(CCOC(=O)Cc2cccs2)c1NC(=O)Cc1cccs1 | 89* | 3 | 1.9 | 0.1 | 88* | 0.1
COC(=O)Nc1sc2c(c1C(=O)NCc1ccco1)CCCC2 | 4 | 6 | -0.12 | 1 | -5 | 1.1
CCN(CCCNC(=O)CCNC(=O)Cn1ccc2ccccc2c1=O)c1ccccc1 | 77* | 5 | -0.51 | 0.2 | 68* | 0.3
Nc1cc(CN2C(=O)c3ccccc3C2=O)cc(Cl)c1O | -254 | 3 | -0.36 | 3.5* | 14 | 0.9
Nc1nnc(SCC(=O)N2CCN(c3cccc(Cl)c3)CC2)n1-c1ccccc1 | x | 5 | 0.88 | x | x | x
CCOC(=O)N1CCN(C(=O)CN(c2ccc(OCc3ccccc3)cc2)S(C)(=O)=O)CC1 | 16 | 1 | 2 | 0.8 | -1 | 1
Cc1c(N)cccc1-c1nc2ccccc2[nH]1 | x | 1 | 0.14 | x | x | x
CC(=O)N1CCN(c2ccccc2NC(=O)COc2cc(C)ccc2C(C)C)CC1 | 94* | 1 | -5.7* | 0.1 | 90* | 0.1
COc1ccc(CNc2cc(C)ccc2C)c(OC)c1OC | 6 | -2 | -1.4 | 0.9 | 38 | 0.6
O=C(c1cccc(F)c1)N1CCN=C1SCc1cccnc1 | 82* | 6 | 0.023 | 0.2 | 91* | 0.1
c1ccc(CN(Cc2cccs2)C(c2cccs2)c2nnnn2C2CCCC2)cc1 (configuration not stated) | 41 | 21 | -4.7 | 0.6 | 32 | 0.7
N#Cc1c(-c2ccccc2)nc2n(c1=O)CCS2 | -12 | 3 | -0.028 | 1.1 | 20 | 0.8
Cc1ccc(-c2nnn(CC(=O)N(CC3CCCO3)C(C(=O)NC3CCCCC3)c3ccc(F)cc3)n2)o1 (configuration not stated) | 23 | 3 | 0.41 | 0.8 | 13 | 0.9
COc1ccc(OC)c(S(=O)(=O)NCc2ccccc2)c1 | -16 | 3 | -0.36 | 1.2 | 96* | 0
SMILES | CYP2C9 inh | HIV Rev-RRE inh | Cav32 inh | CYP2C9 act | CYP2C19 inh | CYP2C19 activ
Cn1c(=O)c2c(nc(NCCCO)n2C/C=C/c2ccccc2)n(C)c1=O | 68* | -1 | 0.39 | 0.3 | 90* | 0.1
Cc1ccc(/C=N/NC(=O)CC2N=C(Cc3ccccc3)NNC2=O)cc1 (configuration not stated) | x | 8 | -1 | x | x | x
O=C(CS(=O)(=O)Cc1ccccc1)Nc1nc2c(s1)CCCC2 | -3 | 1 | -1.1 | 1 | 56* | 0.4
COc1ccc(NC(=O)c2cc3c(s2)CCC3)cc1S(=O)(=O)N1CCOCC1 | 19 | -3 | 0.055 | 0.8 | 3 | 1
CC(C)CCOP(=O)(c1ccc(N(C)C)cc1)C(O)c1ccccn1 (configuration not stated) | 44 | 7 | 0.36 | 0.6 | 80* | 0.2
CCOC(=O)COc1cccc2c(=O)n(CC(=O)N3CCC(C)CC3)ccc12 | x | x | 0.74 | x | x | x
O=C1c2ccccc2C(=O)N1CSc1ncccn1 | -65 | x | -0.082 | 1.7 | 61* | 0.4
COC(=O)[C@H](CCSC)NC(=O)Nc1ccc(C)cc1 | 12 | 5 | 0.11 | 0.9 | 60* | 0.4
O=C1CN(C(=O)CSc2nnc(-c3ccccc3)n2Cc2ccc3c(c2)OCO3)c2ccccc2N1 | 37 | -1 | -0.52 | 0.6 | 63* | 0.4
CC1=CCC2C(=O)N(c3ccc4ccccc4n3)C(=O)C2C1 (configuration not stated) | 31 | 1 | 0.21 | 0.7 | 62* | 0.4
CCOc1ccc(S(=O)(=O)NCc2ccncc2)cc1 | 79* | 2 | -0.03 | 0.2 | 100* | 0
Cc1ccc(Nc2nnns2)cc1C | 34 | 6 | 1.5 | 0.7 | 40 | 0.6
O=C(CSc1nc2ccc(Cl)cc2o1)NCc1ccc2c(c1)OCO2 | 61* | 5 | -2 | 0.4 | 23 | 0.8
CCOc1ccc(C2=NNC(c3cccs3)=Nc3ccc(OC)cc32)cc1 | x | 16 | -4.9* | x | x | x
CCC(C)NC(=O)c1ccc(CSCc2cccc(F)c2)o1 (configuration not stated) | 38 | 12 | -0.095 | 0.6 | 29 | 0.7
Cc1ccc(-n2c(=O)c3sccc3n(CC(=O)NCc3ccco3)c2=O)cc1F | 9 | 3 | -0.042 | 0.9 | -5 | 1.1
CCC1CCCCN1C(=O)CSc1nc2ccsc2c(=O)n1Cc1ccccc1 (configuration not stated) | 70* | 0 | -4.9* | 0.3 | 50* | 0.5
Cc1ccc(C(=O)NCc2ccco2)cc1[N+](=O)[O-] | -11 | 5 | 0.69 | 1.1 | 21 | 0.8
O=C(COc1ccc(Br)cc1)Nc1ccc(-c2nnc(-c3ccco3)o2)cc1 | 33 | 8 | 0.38 | 0.7 | 64* | 0.4
